High-throughput results as filed in PubChem BioAssay.
PGC1a acetyl up: compounds raising PGC1a acetylation signal, primary screen, PGC1a modulator project, cell-based, U2OS, AlphaScreen, signal-increasing mode; overnight; activation, % at 15.6 µM; hit rate 0.21% among 350,000; AID 651723, 2012;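 active means every replicate reaching activation of at least 50%, whatever the mean replicate activation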;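 further: hits raise the AlphaScreen acetylation signal above neutral controls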
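detection = AlphaScreen lysate read | assay system = U2OS cells expressing flag-PGC1a plus GCN5 | input = 7000 cells/well | dosing = one concentration | times = compound overnight at 37 °C, each detection step 1 h RT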
Of the large screens only hits and unclear results are named; the others gave an inactive call. Only a sample is shown.

CCOC(=O)CN1C(=O)C(Sc2n[nH]c(-c3ccc(C)cc3)n2)CCc2ccccc21 (configuration not stated)	PGC1a acetyl up 59
COc1ccc(C(NC(=O)c2c(F)c(F)c(F)c(F)c2F)c2ccccc2)cc1 (configuration not stated)	none
O=[N+]([O-])c1cc(-c2nnc(Nc3ccc(O)cc3)c3ccccc23)ccc1N1CCOCC1	PGC1a acetyl up 129
Cc1ccccc1S(=O)(=O)NCC[C@@H]1CC[C@@H](NC(=O)C2CCOCC2)[C@H](CO)O1	none
CO[C@H]1CN(C)C(=O)c2cc(NS(C)(=O)=O)ccc2OC[C@H](C)N(C(=O)NC(C)C)C[C@@H]1C	none
CO[C@@H]1CN(C)C(=O)c2cc(NC(C)=O)ccc2OC[C@@H](C)N(Cc2ccccc2C(=O)O)C[C@@H]1C	none
C[C@H](CO)N1C[C@H](C)[C@@H](CN(C)Cc2cncnc2)Oc2cc(C#CC3CC3)ccc2S1(=O)=O	none
Cc1ccccc1C(=O)Nc1ccc(C(=O)O)cc1NC(=O)c1ccccc1C	none
COCC(=O)NCc1nc2ccccc2n1Cc1ccccc1F	none
CC1CN(S(=O)(=O)c2ccc(C(=O)NCCCn3ccnc3)cc2)CC(C)O1 (configuration not stated)	PGC1a acetyl up 411
COc1ccc(C(=O)Nc2cccc(NC(=O)c3ccc(OC)c(OC)c3)n2)cc1OC	none
Cc1cccc(NC(=O)c2ccc([N+](=O)[O-])o2)n1	PGC1a acetyl up 65.8
CC(=O)CS(=O)(=O)c1ccc(Oc2ccc(S(=O)(=O)CC(C)=O)cc2)cc1	none
Cc1ccccc1CS(=O)(=O)c1nnc([C@H](CC(C)C)NC(=O)OC(C)(C)C)o1	PGC1a acetyl up 74
CCOc1ccc2nnc(-c3ccc(Br)cc3)n2n1	PGC1a acetyl up 52
CCCCNC(=O)C1CCN(Cc2ccccn2)CC1	none
O=C(Nc1cccc(NC(=O)c2cccs2)c1)c1ccc([N+](=O)[O-])o1	PGC1a acetyl up 93.5
Cn1c(O)c(C(C#N)=C2N=c3ccccc3=N2)c2ccccc21	PGC1a acetyl up 72
O=C(Nc1ccc(F)cc1)c1ccccc1	none
CC(C)NC(=O)N(C)C[C@H]1Oc2c(NS(=O)(=O)c3cn(C)cn3)cccc2C(=O)N([C@@H](C)CO)C[C@@H]1C	none
O=C(N/N=C/c1ccc(OC2CSC2)cc1)c1ccc(CN2CCOCC2)cc1	none
Cc1cc(C)c2oc(C(=O)N(Cc3ccccc3)c3ccccn3)cc(=O)c2c1	none
Cc1nc(Nc2ccc(S(N)(=O)=O)cc2)sc1C(=O)Nc1ccccc1	none
O=C(CSc1nc(NS(=O)(=O)c2ccccc2)cc(=O)[nH]1)Nc1ccc(F)cc1	PGC1a acetyl up 69
Cc1cc(C(=O)Nc2cccc3c2O[C@H](CN(C)C(=O)Nc2ccc4c(c2)OCO4)[C@@H](C)CN([C@H](C)CO)C3=O)n(C)n1	none
O=C1Nc2c(Br)cc(Br)c3cccc1c23	none
CCc1cc(C=NC2CCCCC2)c(O)s1	PGC1a acetyl up 61
C[C@@H]1CN([C@H](C)CO)C(=O)CCCn2cc(nn2)CO[C@@H]1CN(C)C(=O)NC1CCCC1	none
O=C(/C=C/c1ccc(F)cc1)NNC(=O)CCN1CCN(Cc2ccccc2)CC1	none
N#C/C(=C/c1ccc(N2CCCCCC2)o1)c1ccc(F)cc1	PGC1a acetyl up 91
COc1cccc(-c2cc(C(=O)NCCCn3ccnc3)no2)c1	PGC1a acetyl up 80
N#Cc1ccsc1NC(=O)CSc1nnc(NC2CC2)s1	none
O=C(O)c1cc(N2CCCCC2)ccn1	none
Cc1cc(C=O)c(C)n1-c1ccc(NC2CCCC2)c([N+](=O)[O-])c1	none
C[C@@H]1CN([C@@H](C)CO)S(=O)(=O)c2ccc(-c3ccc(C#N)cc3)cc2O[C@H]1CN(C)C(=O)CN(C)C	none
Cc1ccc(NC(=O)c2ccc([N+](=O)[O-])o2)cc1S(=O)(=O)N1CCOCC1	PGC1a acetyl up 191
CC/C(=C(\c1ccccc1)c1ccc(OCCN(C)C)cc1)c1ccccc1	PGC1a acetyl up 124
CCOC(=O)CS(=O)(=O)c1nc(-c2ccccc2)cc(C(F)(F)F)n1	none
C[C@H](CO)N1C[C@H](C)[C@@H](CN(C)Cc2ccccc2F)Oc2ncc(Br)cc2C1=O	none
CCC(C)(C)n1nnnc1C(c1cccnc1)N1CCCC(C)C1 (configuration not stated)	none
CCOc1ccccc1OCCn1nnc2ccccc21	PGC1a acetyl up 53
C=CCNS(=O)(=O)c1cccc2cc(C(=O)O)c(O)cc12	none
O=C(CC1CC1)N[C@@H]1CC[C@H](CCNS(=O)(=O)c2ccc(Cl)cc2)O[C@H]1CO	none
Cc1ccc(S(=O)(=O)N(C)C[C@H]2Oc3ccc(NC(=O)CCC(F)(F)F)cc3C(=O)N([C@H](C)CO)C[C@@H]2C)cc1	none
CSC1SCC2C(=O)N(C)C(C(C)C)C(=O)OCC(NC(=O)c3cnc4ccccc4n3)C(=O)NC(C)C(=O)N(C)C1C(=O)N(C)C(C(C)C)C(=O)OCC(NC(=O)c1cnc3ccccc3n1)C(=O)NC(C)C(=O)N2C (configuration not stated)	none
O=[N+]([O-])c1cc(-c2ncccn2)c([N+](=O)[O-])s1	none
Cc1c(C(=S)Nc2ccccc2)cnn1-c1ccc([N+](=O)[O-])cc1	PGC1a acetyl up 71
O=C(Nc1cccc(S(=O)(=O)N2CCOCC2)c1)c1ccco1	PGC1a acetyl up 67
COCc1ccc(CN2CCC(n3nccc3NC(=O)c3ccc4c(c3)OCO4)CC2)o1	PGC1a acetyl up 54.1
Cn1nc(C(C)(C)C)cc1NC(=O)C1(C)CCN1C(=O)C1(c2ccccc2)CCCC1 (configuration not stated)	none
CC1CCCN(C(=O)Cc2ccc(F)cc2)C1 (configuration not stated)	none
N#CC1=C(N)Oc2n[nH]c(-c3ccccc3)c2C1c1ccncc1 (configuration not stated)	PGC1a acetyl up 55
CC(=O)N1/C(=C/c2ccc(N(C)C)cc2)C(=O)c2ccccc21	PGC1a acetyl up 74.7
COc1ccc(CCN2C(=O)N(c3ccc(OC)cc3)C(=O)C2CC(=O)Nc2ccccc2)cc1 (configuration not stated)	none
CCOc1ccc(N(C(=O)Nc2ccccc2)C2=NCCC2)cc1	none
O=C1c2ccccc2-c2c1cccc2C(=O)N1CCN(C(=O)c2ccco2)CC1	none
COc1ccc(CCNc2ccc(C(CC(N)=O)NC(=O)c3cc(C)cc(C)c3)cc2[N+](=O)[O-])cc1 (configuration not stated)	none
O=C(NCC1CC1)Nc1ccccc1F	none
CC1CC(=O)c2c(cc3c(-c4c(O)cc(O)c5c(O)c6c(cc45)OC(C)CC6=O)c(O)cc(O)c3c2O)O1 (configuration not stated)	none
COc1ccc(S(=O)(=O)Nc2ccc3c(c2)C(=O)N([C@H](C)CO)C[C@@H](C)[C@H](CN(C)C(=O)Nc2ccc(C(F)(F)F)cc2)OCCCC[C@@H](C)O3)cc1	none
CC(C)(C)NS(=O)(=O)c1ccc(CCC(=O)N2CCOCC2)cc1	none
CC(C)C#Cc1ccc([C@@H]2[C@H]3CN(C(=O)NC4CCCC4)CC(=O)N3[C@H]2CO)cc1	none
Cc1ccc(S(=O)(=O)CCSC(=N)N)cc1	PGC1a acetyl up 67.1
CC(=O)Nc1ccc(NS(=O)(=O)c2ccc(C)cc2)cc1[N+](=O)[O-]	PGC1a acetyl up 58
CC(C)C(=O)Nc1cccc(NC(=S)NC(=O)c2ccc([N+](=O)[O-])cc2)c1	none
NS(=O)(=O)c1cccc(NC(=O)CSc2ccccn2)c1	none
C[C@@H]1CN([C@@H](C)CO)C(=O)c2cc(C#CC3CCCC3)cnc2O[C@H]1CN(C)C(=O)Nc1ccccc1	none
O=C(C[C@@H]1CC[C@@H](NS(=O)(=O)c2ccc(F)cc2)[C@H](CO)O1)N1CCN(c2ccccc2)CC1	none
O=C(Nc1cccc2c1CCCC2)c1ccccc1Br	none
